Consider one molecule from ChEMBL document CHEMBL4619723, “New CDK8 inhibitors as potential anti-leukemic agents - Design, synthesis and biological evaluation” (Bioorg Med Chem, 2020).

A value given as a limit tells only on which side of the number the result lay.

The nature of series [1]: Selectivity ratio of EC50 for rat H9c2 cells to EC50 for human OCI-AML3 cells. It counts as toxicity. The note with it: H9c2 cells versus OCI-AML3 cells, read-out: Ratio EC50.
In series [2] the target is Serine/threonine-protein kinase PLK4 (Homo sapiens) (UniProt O00444). Put plainly: Inhibition of biotinylated ligand binding to wild-type human partial length PLK4 (M1 to S273 residues) expressed in mammalian expression system at 50 nM measured after 1 hr by kinomescan assay relative to control. The method in brief:
(§1)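 Competition binding: kinase was bound to streptavidin beads carrying a biotinylated ligand, with test compound at 50 nM, in 20% SeaBlock, 0.17x PBS, 0.05% Tween 20 and 6 mM DTT for 1 h at rt with shaking. After washing, kinase was eluted with 0.5 μM free ligand and quantified by qPCR. Result is POC relative to the DMSO (100%) and control-compound (0%) references.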

Series [3] concerns the target Mitogen-activated protein kinase kinase kinase 2 (Homo sapiens) (UniProt Q9Y2U5). Kind of series: Inhibition of biotinylated ligand binding to wild-type human partial length MAP3K2 (S315 to H619 residues) expressed in mammalian expression system at 50 nM measured after 1 hr by kinomescan assay relative to control. The method in brief: as §1

What is called inhibition is the drop in the measured response relative to a control, in per cent. Lower therefore signals a weak effect.

Serine/threonine-protein kinase PLK4 (Homo sapiens), sequence (O00444 whole entry, the tested form may be a part): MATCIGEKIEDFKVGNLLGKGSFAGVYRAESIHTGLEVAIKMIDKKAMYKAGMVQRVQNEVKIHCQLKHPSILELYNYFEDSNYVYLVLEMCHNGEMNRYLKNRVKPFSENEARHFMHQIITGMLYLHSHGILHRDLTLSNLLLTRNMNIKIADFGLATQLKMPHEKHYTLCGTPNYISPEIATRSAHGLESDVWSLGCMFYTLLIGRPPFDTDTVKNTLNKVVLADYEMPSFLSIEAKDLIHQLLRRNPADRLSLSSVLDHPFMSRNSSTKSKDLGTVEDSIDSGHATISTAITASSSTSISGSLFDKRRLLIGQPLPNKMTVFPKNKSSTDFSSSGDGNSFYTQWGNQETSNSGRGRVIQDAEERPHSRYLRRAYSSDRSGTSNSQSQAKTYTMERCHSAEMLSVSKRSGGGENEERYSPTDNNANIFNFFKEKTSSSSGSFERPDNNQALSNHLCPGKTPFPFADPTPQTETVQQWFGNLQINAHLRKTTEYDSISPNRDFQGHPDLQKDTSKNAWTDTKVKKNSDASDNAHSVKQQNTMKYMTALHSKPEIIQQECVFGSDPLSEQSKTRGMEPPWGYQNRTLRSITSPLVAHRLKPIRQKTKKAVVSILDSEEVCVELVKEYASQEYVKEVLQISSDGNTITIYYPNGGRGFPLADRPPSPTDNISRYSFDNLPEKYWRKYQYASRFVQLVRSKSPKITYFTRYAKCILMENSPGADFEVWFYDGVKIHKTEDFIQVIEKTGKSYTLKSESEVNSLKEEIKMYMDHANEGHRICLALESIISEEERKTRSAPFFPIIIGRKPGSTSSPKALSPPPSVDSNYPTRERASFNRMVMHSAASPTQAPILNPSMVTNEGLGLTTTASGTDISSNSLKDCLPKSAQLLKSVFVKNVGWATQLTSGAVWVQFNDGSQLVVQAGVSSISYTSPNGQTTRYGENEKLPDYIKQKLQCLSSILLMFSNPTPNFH
Mitogen-activated protein kinase kinase kinase 2 (Homo sapiens), sequence (Q9Y2U5 whole entry, the tested form may be a part): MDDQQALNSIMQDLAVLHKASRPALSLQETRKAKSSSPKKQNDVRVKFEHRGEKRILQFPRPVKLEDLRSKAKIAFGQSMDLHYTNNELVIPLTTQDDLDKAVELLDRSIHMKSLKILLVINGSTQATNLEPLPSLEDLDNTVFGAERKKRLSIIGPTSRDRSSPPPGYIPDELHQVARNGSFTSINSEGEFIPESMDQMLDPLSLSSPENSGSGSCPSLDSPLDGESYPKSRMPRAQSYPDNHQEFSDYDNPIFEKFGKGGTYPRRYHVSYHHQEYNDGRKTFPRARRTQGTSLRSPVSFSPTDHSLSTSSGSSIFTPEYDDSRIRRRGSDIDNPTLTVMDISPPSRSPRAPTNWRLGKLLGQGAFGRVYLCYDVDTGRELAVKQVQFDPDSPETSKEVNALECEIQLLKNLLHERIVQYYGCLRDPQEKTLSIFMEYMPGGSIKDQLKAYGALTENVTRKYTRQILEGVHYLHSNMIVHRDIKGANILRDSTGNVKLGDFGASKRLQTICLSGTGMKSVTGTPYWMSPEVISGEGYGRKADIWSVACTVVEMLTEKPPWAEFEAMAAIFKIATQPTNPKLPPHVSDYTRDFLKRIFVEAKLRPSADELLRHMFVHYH

Take `CN(C)[C@@H]1CC[C@@]2(C)[C@@H](CC[C@@H]3[C@@H]2CC[C@]2(C)C(c4cccc5cnccc45)=CC[C@@H]32)C1`: the selectivity ratio in series [1] fell in the range of 3 to 4. The inhibition in series [2] and in series [3] was over 80% throughout.
